Series [1] has as its system Rattus norvegicus. Put plainly: Suppression of testosterone in plasma of rat at 1 nmol/h, sc measured after 6 days by radioimmunoassay. The class given is functional, organism-based. The gist of the method: (§1)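 Male rats given peptide continuously at 1 nmol/h. Plasma testosterone measured after 6 and 13 days; detection limit 0.04 ng/mL.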
Series [2] deals with Rattus norvegicus. As to the kind of experiment: Suppression of testosterone in plasma of rat at 1 nmol/h, sc measured after 13 days by radioimmunoassay. The class given is functional, organism-based. The gist of the method:
as §1

Series [3] in a line: Plasma concentration in Copenhagen rat at 2 nmol/h, sc measured after 6 days by radioimmunoassay. The class given is ADME, organism-based.
In series [4] the test system is Rattus norvegicus. Put plainly: Induction of ovulation in immature Wistar rats assessed as increase in number of oocytes at 30 to 100 nmol/kg administered dorsally by stereomicroscopy. In kind it is functional, organism-based. The gist of the method:
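23-day-old female Wistar rats primed subcutaneously with eCG 10 IU/animal. Two days later, saline-dissolved agents injected dorsally at 30 or 100 nmol/kg (5 rats/group; saline control 6; hCG 10 IU positive control). Animals killed 24–25 h later. Oöcytes retrieved from oviducal ampulla under stereomicroscopy, or by flushing oviduct and uterus with saline, and counted.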

Series [5] concerns Rattus norvegicus. As to the kind of experiment: Suppression of testosterone in plasma of Sprague-Dawley rat at 2 nmol/h, sc measured after 6 days by radioimmunoassay. The class given is functional. The gist of the method:
(§2)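 9-week-old male CD(SD)IGS or Copenhagen rats (5/group) given peptide in distilled water by subcutaneous dorsal ALZET osmotic pump (2 mM, 0.001 mL/h) for 6 days; water-pump controls. Plasma (aprotinin/EDTA) testosterone measured by RIA on 0.05 mL. Values below detection limit (0.04 ng/mL) set to 0.04; results expressed as percent of control.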

In series [6] the test system is Rattus norvegicus. As to the kind of experiment: Suppression of testosterone in plasma of Copenhagen rat at 2 nmol/h, sc measured after 6 days by radioimmunoassay. The class given is functional, organism-based. The gist of the method:
as §2

Series [7] deals with T1, KiSS-1 receptor (Homo sapiens, UniProt Q969F8). Put plainly: Agonist activity at recombinant human KISS1R expressed in CHO cells assessed as intracellular calcium mobilization incubated for 30 mins at 37 degC and 30 mins at room temperature by Fluo-4 NW staining-based FLIPR assay relative to Metastin (45 to 54). The class given is functional, cell-based. The gist of the method:
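CHO cells stably expressing human KISS1R seeded at 15,000 cells/well, cultured 24 h, then loaded with Fluo-4 Direct in HBSS with 4 mM probenecid and 0.1% BSA (30 min 37 °C, 30 min room temperature). Compounds from 10 µM DMSO stocks diluted in sample buffer and added. Fluorescence read for 2 min at 2 s intervals. Peak counts give agonist activity. EC50 expressed as ratio to metastin(45-54).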

In series [8] the target is KiSS-1 receptor (Rattus norvegicus, UniProt Q924U1). As to the kind of experiment: Binding affinity to rat KISS1R.
Series [9] deals with T1, KiSS-1 receptor. Put plainly: Binding affinity to human KISS1R expressed in CHO cell membranes.
Series [10] can be described thus: Metabolic stability in mouse serum assessed as compound remaining at 0.1 mM after 1 hr by HPLC analysis. In kind it is ADME. The settings on record: read-out: Stability. The gist of the method:
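Pooled mouse serum (45 µL) spiked with 5 µL of 1 mM aqueous peptide, giving 0.1 mM initial, and incubated at 37 °C. Aliquots taken at time 0 and after 1 h, quenched by boiling 3 min. Peptide quantified by HPLC peak area. Percent remaining relative to time 0; three independent experiments.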

Series [11] can be described thus: Bioavailability in Sprague-Dawley rat at 1 mg/kg, sc. The class given is ADME, organism-based. The conditions noted are these: in vivo.

The source made the active and inactive calls. The rule behind the calls is not given here. Non-standard residues stand in square brackets, D forms with d. Residues, ends and D or L forms follow the SMILES beside them. Arg(Me) = CNC(=N)NCCC[C@H](N)C(=O)O; d4Pal = N[C@H](Cc1ccncc1)C(=O)O; azaGly = NNC(=O)O

T1 sequence (Q969F8 whole entry): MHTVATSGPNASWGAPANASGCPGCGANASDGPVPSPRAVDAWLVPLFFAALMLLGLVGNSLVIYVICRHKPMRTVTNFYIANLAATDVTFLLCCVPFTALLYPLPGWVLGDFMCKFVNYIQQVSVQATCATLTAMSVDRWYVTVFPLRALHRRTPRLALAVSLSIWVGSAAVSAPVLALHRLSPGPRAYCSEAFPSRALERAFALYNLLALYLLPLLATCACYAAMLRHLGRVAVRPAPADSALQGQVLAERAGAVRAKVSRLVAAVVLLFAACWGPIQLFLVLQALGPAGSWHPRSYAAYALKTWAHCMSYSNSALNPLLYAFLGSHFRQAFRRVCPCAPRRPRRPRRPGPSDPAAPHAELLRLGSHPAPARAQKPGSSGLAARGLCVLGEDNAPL
Sequence of KiSS-1 receptor (Rattus norvegicus, UniProt Q924U1) (Q924U1 whole entry): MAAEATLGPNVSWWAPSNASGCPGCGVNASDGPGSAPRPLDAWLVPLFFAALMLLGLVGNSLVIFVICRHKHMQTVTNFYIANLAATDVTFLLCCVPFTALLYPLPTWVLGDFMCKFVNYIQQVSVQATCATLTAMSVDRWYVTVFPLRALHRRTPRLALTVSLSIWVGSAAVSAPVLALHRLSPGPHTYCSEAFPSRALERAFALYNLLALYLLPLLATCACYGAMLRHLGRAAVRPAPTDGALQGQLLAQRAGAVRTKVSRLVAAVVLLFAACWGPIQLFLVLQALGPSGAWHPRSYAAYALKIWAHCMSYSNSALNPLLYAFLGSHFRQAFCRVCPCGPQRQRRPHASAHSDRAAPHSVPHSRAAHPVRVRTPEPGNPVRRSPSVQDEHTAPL

With `CNC(=N)NCCC[C@H](NC(=O)[C@H](CC(C)C)NC(=O)NNC(=O)[C@H](Cc1ccccc1)NC(=O)[C@H](CO)NC(=O)[C@H](CC(N)=O)NC(=O)[C@@H](Cc1ccncc1)NC(=O)[C@H](N)Cc1ccc(O)cc1)C(=O)N[C@@H](Cc1ccccc1)C(N)=O` [KISS1-305] (H-[dY][d4Pal]NSF[azaGly]L[Arg(Me)]F-NH2), the result in the series on Rattus norvegicus [1], in the series on Rattus norvegicus [2], with Rattus norvegicus [4] and in the series with Rattus norvegicus [6] was Active. Moreover, the concentration at 144 h in series [3] is 0.95 nM. Also, the Activity in the series with Rattus norvegicus [5] was found to be 0.04 ng/mL. The fold change (FC) on KiSS-1 receptor [7] was 4.8. For the same molecule, the Ki on KiSS-1 receptor [8] was found to be 100 pM; on KiSS-1 receptor [9] it was 89 pM. In addition, the remaining at 1 h, 100 µM in series [10] amounted to 54.9%. The molecule also registered a bioavailability in [11] of 40.4%.

Values taken from ChEMBL document CHEMBL3085624, “Design, synthesis, and biological evaluation of novel investigational nonapeptide KISS1R agonists with testosterone-suppressive activity” (J Med Chem, 2013).
